The values that follow come from PMC6447045 (Nature chemical biology, 2019).

Assay [1] has as its system HIF-2 (EPO and NDRG1) and HIF-1 (PGK1) target genes in Hep3B cells. The assay is described as follows: qPCR in Hep3B cells, PHD inhibitors and HIF-2α agonist co-treatment. It counts as cell-based. The settings on record: 10 μM PHD inhibitor alone. Put shortly: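 Hep3B cells were grown in DMEM with 10% FBS in 6-well plates. They were pretreated with 10 μM molidustat or roxadustat for 8 h, then 5 μM agonist was added (final DMSO 0.1%). After a further 24 h, RNA was isolated and reverse-transcribed. Target mRNAs were quantified by SYBR Green real-time PCR and normalized to ACTB in the same sample.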
(In qPCR the cycle at which signal appears reflects the starting amount.)

In a further assay the target is HIF-1α-ARNT heterodimer (Mus musculus, UniProt Q61221). The assay is described as follows: TR-FRET-based in vitro binding assay, HIF-1α-ARNT. It counts as biochemical. In general terms: In TR-FRET formats the signal depends on donor and acceptor labels being close together.
The subject of assay [2] is HIF-2 target genes in 786-O cells. Put plainly: qPCR of endogenous HIF-2 target genes in 786-O cells. It is filed as cell-based. The settings on record: 24 hours, PT2385 0.01-10 μM, T1001, M1001, M1002 10 μM. Put shortly:
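786-O cells were grown in RPMI1640 with 10% FBS in 6-well plates at 37 °C, 5% CO2. Compound was given at various concentrations with 0.1% DMSO, and DMSO alone served as control. After 24 h, RNA was isolated and converted to cDNA. SYBR Green real-time PCR was normalized to ACTB. Values are mean ± s.d., n=3 independent cultures.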

The subject of assay [3] is HIF-2 and HIF-1 target genes in Hep3B cells. The assay is described as follows: qPCR of HIF target genes in Hep3B cells under hypoxia. It counts as cell-based. To be noted: hypoxia (1% O2), 10 μM, 8 h.

As to `O=c1c(-n2ccnn2)c[nH]n1-c1cc(N2CCOCC2)ncn1` [molidustat], in assay [1], the “effect on HIF-1 selective target gene (PGK1)” value is given as “relatively small effects”; the “increase of expression of HIF-2 target genes (EPO and NDRG1)” value is given as 3–5 fold.

In the case of `Cc1nc(C(=O)NCC(=O)O)c(O)c2ccc(Oc3ccccc3)cc12` [roxadustat], in assay [1], the “effect on HIF-1 selective target gene (PGK1)” value is reported as “relatively small effects”; the “increase of expression of HIF-2 target genes (EPO and NDRG1)” value was 3–5 fold.

Consider `CS(=O)(=O)c1ccc(Oc2cc(F)cc(C#N)c2)c2c1[C@H](O)C(F)(F)C2` [PT2385, (S)-3-((2,2-Difluoro-1-hydroxy-7-(methylsulfonyl)-2,3-dihydro-1 H-inden-4-yl)oxy)-5-fluorobenzonitrile], for which, on HIF-1α-ARNT heterodimer, the “effect on HIF-1α-ARNT subunit interactions” value is given as “no PT2385 effect”. Moreover, the “effect on expression of endogenous HIF-2 target genes” value in assay [2] is given as “dose-dependent inhibitory activity”. For the same compound, in assay [3], the “effect on expression of HIF-2 specific and HIF-1 specific genes” value is “decreased the expression of HIF-2 specific genes (VEGF, EPO and NDRG1) but not the HIF-1 specific gene (PGK1)”.
